Experiment [1] can be described thus: thallium flux activation in parental CHO cells, counter-screen for KCNQ1 potentiator project (AID 493006;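 active means duplicate-averaged activation above buffer control mean plus 5 SD of those controls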). The conditions noted are these: parental CHO-K1 cells, FluxOR thallium flux, at 10 µM; stronger effect = higher value. The method, boiled down:
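Test system: parental CHO-K1 cells, FluxOR dye-loaded / Probe or stimulus: potassium plus thallium depolarizing stimulus, 5x stock 12.5 mM K2SO4, Tl2SO4 / Timing: overnight 37 °C plating, 90 min dye, 20 min dark compound / Measured by: kinetic thallium-flux fluorescence / Read-out: max-minus-min fluorescence over baseline, percent of buffer-to-R-L3 span / Benchmarks: buffer and R-L3 controls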

Experiment [2] has as its target Potassium voltage-gated channel subfamily KQT member 1 (Homo sapiens) (UniProt P51787). Kind of experiment: KCNQ1 potassium channel potentiators, confirmation, FluxOR thallium flux, CHO cells, duplicates (AID 493007;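 active means potentiation averaged over duplicate wells exceeding buffer-only control mean by more than 3 SD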;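 on outcome: cells depolarized by a potassium plus thallium sulfate stimulus after compound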;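 on potentiation: 0% = buffer-only wells and 100% = R-L3 activator control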). The settings on record: KCNQ1 cell line, FluxOR thallium flux fluorescence, at 10 µM; stronger effect = higher value, % of reference activator effect, buffer zero. The method, boiled down: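 Assay system: CHO cells carrying KCNQ1 | Controls: Buffer and R-L3 controls | Schedule: FluxOR dye loading 90 min, compound exposure 20 min, room temperature | Read-out: Baseline-normalized fluorescence change, percent of buffer-to-R-L3 range | Replicates: Each compound tested in duplicate | Technique: Kinetic thallium influx fluorescence with FluxOR dye, 10 s baseline, 110 s post-stimulus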

The target in experiment [3] is Potassium voltage-gated channel subfamily KQT member 2 (Rattus norvegicus) (UniProt O88943). Kind of experiment: rat KCNQ2 channel potentiation, selectivity assay for KCNQ1 potentiator project, KCNQ2-CHO-K1 cells (AID 493009;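 active means mean duplicate potentiation above the buffer control mean plus 5 SD of buffer wells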;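 further: assay conditions were tuned for KCNQ1 rather than KCNQ2 modulators; signal is max minus min fluorescence divided by baseline after thallium stimulus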). The conditions noted are these: FluxOR thallium flux fluorescence, at 10 µM; stronger effect = higher value, scaled: buffer 0, activator control 100.
Potassium voltage-gated channel subfamily KQT member 2 (Rattus norvegicus), sequence (O88943 whole entry, looked up): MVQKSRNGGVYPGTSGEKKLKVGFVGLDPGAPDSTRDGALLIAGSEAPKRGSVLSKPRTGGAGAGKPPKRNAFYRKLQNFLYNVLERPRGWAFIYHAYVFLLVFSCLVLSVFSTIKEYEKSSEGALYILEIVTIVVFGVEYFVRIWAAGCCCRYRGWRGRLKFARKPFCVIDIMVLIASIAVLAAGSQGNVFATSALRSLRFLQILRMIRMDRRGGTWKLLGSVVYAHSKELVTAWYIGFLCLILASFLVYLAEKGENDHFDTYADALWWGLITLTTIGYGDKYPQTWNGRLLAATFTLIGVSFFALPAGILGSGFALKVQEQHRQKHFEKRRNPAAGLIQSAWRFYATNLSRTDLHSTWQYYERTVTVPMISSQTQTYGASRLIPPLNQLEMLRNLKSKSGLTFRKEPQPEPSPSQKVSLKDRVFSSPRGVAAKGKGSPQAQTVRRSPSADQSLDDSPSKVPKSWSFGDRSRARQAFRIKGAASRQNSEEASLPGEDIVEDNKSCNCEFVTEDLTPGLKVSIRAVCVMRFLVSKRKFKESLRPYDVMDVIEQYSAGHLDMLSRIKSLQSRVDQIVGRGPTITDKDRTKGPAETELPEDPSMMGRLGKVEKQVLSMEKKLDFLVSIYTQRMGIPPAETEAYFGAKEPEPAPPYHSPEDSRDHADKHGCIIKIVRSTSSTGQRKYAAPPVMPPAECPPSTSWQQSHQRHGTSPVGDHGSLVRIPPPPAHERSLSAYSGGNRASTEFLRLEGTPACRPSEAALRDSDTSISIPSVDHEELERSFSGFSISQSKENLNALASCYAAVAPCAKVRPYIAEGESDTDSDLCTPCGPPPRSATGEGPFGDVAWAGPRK
Experiment [4] concerns the target Potassium voltage-gated channel subfamily KQT member 1 (Homo sapiens) (UniProt P51787). As to the kind of experiment: KCNQ1 channel current potentiators, confirmation, orthogonal assay for KCNQ1 potentiator project, IonWorks patch clamp, KCNQ1-CHO cells (AID 493184;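 active means current rise at least 3 SD above the untreated control mean in each of two repeat wells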). The settings on record: automated patch clamp current, at 10 µM; stronger effect = higher value. Summed up:
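Material: KCNQ1-expressing CHO cells; doses: 10 µM final, single point; probe or stimulus: voltage step from -90 mV holding to +40 mV, 2,000 ms; signal: automated voltage clamp, amphotericin B perforated patch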

Experiment [5] deals with Potassium voltage-gated channel subfamily E member 1 (Homo sapiens) + Potassium voltage-gated channel subfamily KQT member 1 (Homo sapiens) (UniProt P15382+P51787). As to the kind of experiment: KCNQ1/KCNE1 complex potentiators, confirmation, selectivity assay for KCNQ1 potentiator project, thallium flux, CHO-K1 KCNQ1/E1 cells (AID 493186). The conditions noted are these: FluxOR thallium flux, at 10 µM; stronger effect = higher value. Summed up: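 Test system: CHO-K1 cells with KCNQ1/E1. Times: 90-min dye loading then 20-min compound exposure, both at room temperature. Measured by: kinetic FluxOR thallium-flux fluorescence, 10 s baseline plus 110 s after stimulus. Repeats: duplicate wells per compound.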
Potassium voltage-gated channel subfamily E member 1 (Homo sapiens) + Potassium voltage-gated channel subfamily KQT member 1 (Homo sapiens), sequence (P51787 whole entry, looked up): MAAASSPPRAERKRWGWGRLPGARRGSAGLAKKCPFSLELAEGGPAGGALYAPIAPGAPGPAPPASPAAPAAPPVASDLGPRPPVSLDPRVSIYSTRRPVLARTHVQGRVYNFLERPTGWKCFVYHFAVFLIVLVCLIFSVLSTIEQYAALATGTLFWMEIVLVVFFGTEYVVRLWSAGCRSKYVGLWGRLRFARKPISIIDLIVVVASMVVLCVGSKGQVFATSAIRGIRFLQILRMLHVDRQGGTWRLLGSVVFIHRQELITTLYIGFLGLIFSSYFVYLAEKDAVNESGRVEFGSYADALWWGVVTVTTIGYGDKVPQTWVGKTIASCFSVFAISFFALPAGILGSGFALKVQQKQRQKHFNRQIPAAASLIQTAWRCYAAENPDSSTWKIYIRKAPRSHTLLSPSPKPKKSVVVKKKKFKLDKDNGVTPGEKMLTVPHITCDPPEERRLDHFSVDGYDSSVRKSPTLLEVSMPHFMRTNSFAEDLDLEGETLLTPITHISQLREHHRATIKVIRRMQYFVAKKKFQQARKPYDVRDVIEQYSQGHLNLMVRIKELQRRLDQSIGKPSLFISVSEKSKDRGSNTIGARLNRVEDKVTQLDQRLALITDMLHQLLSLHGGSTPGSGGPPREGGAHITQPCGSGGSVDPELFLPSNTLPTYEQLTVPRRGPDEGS

SMILES strings stand for the structures. Calls of active or inactive are those of the source.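 How the source made its calls, unless noted: active means mean duplicate activation above the buffer control mean plus 5 SD of those controls; inactive means the rest.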

Potassium voltage-gated channel subfamily KQT member 1 (Homo sapiens), sequence (P51787 whole entry, looked up): as above

In the case of `CCC(C)N(C(=O)COC(=O)c1cc([N+](=O)[O-])ccc1N1CCOCC1)C1CCS(=O)(=O)C1` (stereo not given), the result in experiment [1], in experiment [2], in experiment [3], in experiment [4] and in experiment [5] was inactive.

For the compound `Cc1ccc2cc(/C=N/NC(=O)CN3CCCCC3)c(Cl)nc2c1`, the result in experiment [1], in experiment [2], in experiment [3], in experiment [4] and in experiment [5] was inactive.

For `O=C(N/N=C/c1ccc(-c2ccccc2)o1)c1ccccc1O`, the result in experiment [1], in experiment [3], in experiment [4] and in experiment [5] was inactive. For the same compound, the potentiation in experiment [2] is 31% (active).

`CCOC(=O)N1CCC(NC(=O)c2cc(C(=O)NCc3ccc(F)cc3)ccc2CO)CC1`: the result in experiment [1], in experiment [2], in experiment [3], in experiment [4] and in experiment [5] was inactive.

Consider `CCOC(=O)c1sc(NC(=S)NC(=O)c2ccccc2)nc1C`, for which the result in experiment [1], in experiment [2], in experiment [3], in experiment [4] and in experiment [5] was inactive.

For the compound `CC(C)c1ccc(OCC(=O)NNC(=S)NC(=O)c2cccs2)c(Br)c1`, the result in experiment [1], in experiment [3], in experiment [4] and in experiment [5] was inactive. Also, the potentiation in experiment [2] is 22% (active).

Take `C/C(=N\NC(=S)NCCc1ccccc1)c1cccs1`: the result in experiment [1], in experiment [2], in experiment [3], in experiment [4] and in experiment [5] was inactive.

Take `CCOC(=O)Cc1csc(NC(=S)NC(=O)c2ccc(Cl)cc2)n1`: the result in experiment [1], in experiment [2], in experiment [3], in experiment [4] and in experiment [5] was inactive.

As for `COc1cccc(C(=O)CC(=O)C(=O)Nc2ccc(C)cc2Cl)c1`, the outcome in experiment [1], in experiment [2], in experiment [3], in experiment [4] and in experiment [5] was inactive.

Consider `O=C(Nc1ccc(Cl)cc1C(F)(F)F)C(Sc1cccc[n+]1[O-])c1ccccc1` (stereo not given), for which the outcome in experiment [1], in experiment [2], in experiment [3], in experiment [4] and in experiment [5] was inactive.

With `COc1ccc(-c2nc(=S)c3c([nH]2)Oc2ccc(C)cc2C3)cc1O`, the outcome in experiment [1], in experiment [3], in experiment [4] and in experiment [5] was inactive. The potentiation in experiment [2] was 28.5% (active).

In the case of `O=C(O)/C=C/C(=O)c1ccc2c(c1)CCc1ccccc1-2`, the result in experiment [1], in experiment [2], in experiment [3], in experiment [4] and in experiment [5] was inactive.

For the compound `CCCOc1ccccc1NS(=O)(=O)c1ccc2[nH]c(=O)[nH]c2c1`, the outcome in experiment [1], in experiment [2], in experiment [3], in experiment [4] and in experiment [5] was inactive.

On to `O=c1c2ccccc2[nH]c(=S)n1C1CCCCC1`, for which the result in experiment [1], in experiment [2], in experiment [3], in experiment [4] and in experiment [5] was inactive.

As to `Cc1cc(C(=O)CCl)c(C)n1-c1cccc([N+](=O)[O-])c1`, the result in experiment [1], in experiment [2], in experiment [3], in experiment [4] and in experiment [5] was inactive.

`O=C(NCC1CCCO1)c1cccc(Oc2ccccc2)c1` (stereo not given): the result in experiment [1], in experiment [2], in experiment [3], in experiment [4] and in experiment [5] was inactive.

As for `O=C(CN1CCCCCC1)Nc1ccc(Oc2ccccc2)cc1`, the result in experiment [1], in experiment [2], in experiment [3], in experiment [4] and in experiment [5] was inactive.

Regarding `S=C(N/N=C/c1cccc2ccccc12)Nc1cccc(Cl)c1`, the outcome in experiment [1], in experiment [3], in experiment [4] and in experiment [5] was inactive. Further, the potentiation in experiment [2] is 59.5% (active).

For the compound `Fc1ccc(-n2cc(-c3ccccc3)c3c(=S)nc[nH]c32)cc1`, the result in experiment [1], in experiment [3], in experiment [4] and in experiment [5] was inactive. In experiment [2], the potentiation was 108% (active).

As to `CC(=O)C[C@H]1c2cc(C(F)(F)F)ccc2S(=O)(=O)N1Cc1ccccc1`, the result in experiment [1], in experiment [3], in experiment [4] and in experiment [5] was inactive. Besides, the potentiation in experiment [2] was 65.5% (active).

Consider `COc1ccc(CC(=O)NC(=S)Nc2cccc(C)c2)cc1`, for which the result in experiment [1], in experiment [2], in experiment [3], in experiment [4] and in experiment [5] was inactive.

Take `CCOC(=O)c1cc(C)sc1NC(=O)CN1CCN(C(=O)c2ccco2)CC1`: the result in experiment [1], in experiment [3], in experiment [4] and in experiment [5] was inactive. In experiment [2], the potentiation was 17.5% (active).

As for `Cc1[nH]nc(SCC(=O)N2CCCCC2)c1[N+](=O)[O-]`, the outcome in experiment [1], in experiment [2], in experiment [3], in experiment [4] and in experiment [5] was inactive.

Take `O=C(CN(CC1CCCO1)C(=O)CNS(=O)(=O)c1ccc(Cl)cc1)NC1CCCC1` (stereo not given): the result in experiment [1], in experiment [2], in experiment [3], in experiment [4] and in experiment [5] was inactive.

For `Oc1c(N=NC(=S)Nc2ccccc2F)c2ccccc2n1Cc1cccc(Cl)c1`, the outcome in experiment [1], in experiment [2], in experiment [3], in experiment [4] and in experiment [5] was inactive.

In the case of `CS(=O)(=O)N1CCc2cc(-c3csc(NC(=O)C(c4ccccc4)c4ccccc4)n3)ccc21`, the outcome in experiment [1], in experiment [2], in experiment [3], in experiment [4] and in experiment [5] was inactive.

Consider `Cc1ccc(C)c(NC(=S)NNC(=O)c2csc3c2CCCC3)c1`, for which the outcome in experiment [1], in experiment [3], in experiment [4] and in experiment [5] was inactive. Also, the potentiation in experiment [2] is 20.5% (active).

In the case of `C=CS(=O)(=O)c1sc(Cl)c(N2CCOCC2)c1[N+](=O)[O-]`, the result in experiment [1], in experiment [3], in experiment [4] and in experiment [5] was inactive. In addition, the potentiation in experiment [2] was 19% (active).

As to `Cc1nc(-c2ccc(NC(=O)Cc3ccccc3)cc2)cs1`, the result in experiment [1], in experiment [2], in experiment [3], in experiment [4] and in experiment [5] was inactive.

Consider `Cc1ccc(-c2noc(CNS(=O)(=O)c3ccccc3)n2)cc1`, for which the outcome in experiment [1], in experiment [2], in experiment [3], in experiment [4] and in experiment [5] was inactive.

Source of the values: PubChem BioAssay.
